Screens (PubChem)
HNF4A DNA FP: change in binding of human HNF4 alpha to DNA; actives 0.3% (n = 360,000); HNF4a-FITC DNA binding, fluorescence polarization, 1 h; AID 1224865; activity change, % at 10 µM; in the data active = activity change above about 30%, passing the limit was not always enough
CSN inh: inhibitors of human CSN-mediated cullin deneddylation; Q92905; actives 0.38% (n = 360,000); inhibition, % at 12.5 µM; Purified CSN, SCF-Nedd8-OG deneddylation, fluorescence polarization;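 active = pattern-corrected inhibition above about 35%, with an unprinted fluorescence ratio check between 0.5 and 1.5, limit read from the data, passing the limit was not always enough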
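Test system: Human Csn5 produced in HEK293T cells | Compound: 12.5 µM single point | Times: 90 min, room temperature | Signal: Fluorescence polarization readout | Read-out basis: % inhibition of substrate cleavage by Csn5 | Controls: no-enzyme wells high, enzyme-with-substrate wells low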
TPT1 inh: blocks Candida albicans tRNA 2'-phosphotransferase; recombinant caTPT1, FP RNA substrate dephosphorylation; actives 0.81% (n = 300,000); inhibition, % at 5 µM;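 active = inhibition above the mean of all tested compounds plus 3 SD, set per screening campaign, cut at about 24% in these data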
Xi reactivation: reactivates the inactive X chromosome in mouse fibroblasts; XiGFP mouse fibroblasts, % GFP-positive cells imaging, 3 d; cells co-treated with 5-aza-dC sensitizer; scaled so ellipticine positive control = 100%; actives 0.055% (n = 360,000); activation, % at 7.58 µM; AID 743238;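 active = mean normalized replicate activation at least 10% and every replicate at or above 10%; inconclusive = only one of the two criteria met; inactive = mean below 10% and not all replicates reach 10%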
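assay system = SV40-immortalized XiGFP fibroblast cells, line 68-5-11 | buffer or medium = DMEM plus 5-aza-dC sensitizer | doses = single-point pinned compound dosing | times = 3-day compound exposure, then 15 min fixation at room temperature | benchmarks = positive control ellipticine, 6 µM final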
aDG glyco up: increases alpha dystroglycan glycosylation. Pro5-aDG cells, alpha-DG glycosylation AlphaScreen (IIH6); 0% Pro5, 100% B10-LARGE cell signal. actives 0.22% (n = 360,000). AID 624168. activation, % at 10 µM;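 active = activation of at least 8% versus controls, or a plate z-score of at least 8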;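 note: Pro5 are CHO cells carrying HIG-tagged alpha-DG that lacks glycosylation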
Rpn11 inh: inhibitors of human proteasome Rpn11; human 26S proteasome, Ub4-pepOG fluorescence polarization; 20S core pre-blocked with epoxomicin; inhibition, % at 20 µM; actives 0.59% (n = 360,000); AID 588493;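 active = inhibition at 20 µM, scaled to each plate's controls, above about 33%, limit read from the data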
Rpn11 inh conf: confirmation of human proteasome Rpn11 inhibitors; purified human 26S proteasome, Ub4-pepOG fluorescence polarization; proteasome pretreated with epoxomicin; actives 29% (n = 1,900); shares compounds with Rpn11 inh; inhibition, % at 20 µM
MMP-2 inh: counter-screen for RPN11 inhibitors: inhibition of human MMP-2; actives 4% (n = 1,900); AID 602330; recombinant MMP-2, FRET peptide cleavage fluorescence; shares compounds with Rpn11 inh; inhibition, % at 20 µM;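 note: human MMP-2 activated beforehand with APMA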
Thrombin inh: blocks bovine thrombin, flagging nonselective RPN11 hits; inhibition, % at 20 µM; bovine thrombin cleavage of Ub4-pepOG, fluorescence polarization; shares compounds with Rpn11 inh; actives 13% (n = 1,900); AID 602333;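 active = mean inhibition at least 40% at 20 µM, or signal 3 deviations below plate average, so some actives read negative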
Target sequence (P00735 whole entry, looked up): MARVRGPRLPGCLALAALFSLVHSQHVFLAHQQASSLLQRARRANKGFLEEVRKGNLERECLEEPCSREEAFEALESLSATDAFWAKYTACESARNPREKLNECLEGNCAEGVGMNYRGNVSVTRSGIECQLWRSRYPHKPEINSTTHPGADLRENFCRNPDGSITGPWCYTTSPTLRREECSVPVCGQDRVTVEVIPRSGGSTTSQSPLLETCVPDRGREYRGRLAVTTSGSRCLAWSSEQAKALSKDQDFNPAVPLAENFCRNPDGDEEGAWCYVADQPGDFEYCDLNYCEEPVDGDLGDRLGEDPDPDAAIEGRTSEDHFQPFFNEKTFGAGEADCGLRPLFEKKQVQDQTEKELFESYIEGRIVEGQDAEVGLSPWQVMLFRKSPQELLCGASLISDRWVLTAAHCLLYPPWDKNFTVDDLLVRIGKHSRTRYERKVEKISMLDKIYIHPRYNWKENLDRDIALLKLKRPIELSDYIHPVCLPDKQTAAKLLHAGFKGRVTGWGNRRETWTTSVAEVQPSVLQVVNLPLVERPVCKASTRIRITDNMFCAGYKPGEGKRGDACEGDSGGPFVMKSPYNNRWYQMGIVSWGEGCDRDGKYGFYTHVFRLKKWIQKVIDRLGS
Numbers stand for hits; 0 = inactive; ? = inconclusive; - = not tested or not shown; ! = not active in a repeat. In the library only some 1.3% were active in any assay of this set; here they are far more common. Cut-off read from the data, not from the text of the source, unless noted: active = inhibition above about 40%; inactive = the rest.

SMILES	HNF4A DNA FP	CSN inh	TPT1 inh	Xi reactivation	aDG glyco up	Rpn11 inh	Rpn11 inh conf	MMP-2 inh	Thrombin inh
O=C1N[C@@H](Cc2ccccc2)COCc2cn(nn2)CC[C@H]1Cc1ccc(Cl)cc1	-	-	-	0	-	-	-	-	-
O=C(Cn1c(=O)cnc2ccccc21)Nc1ccccc1N1CCOCC1	0	0	0	0	0	0	-	-	-
CC1(C)CC(=O)C=C(Nc2ccc(OCC(F)(F)C(F)F)cc2)C1	0	0	0	-	0	104.6	0	0	0
Cc1cccn2cc(-c3ccc4c(c3)NC(=O)CO4)nc12	0	0	0	0	0	0	-	-	-
CO[C@@H]1CN(C)C(=O)c2ccc(NS(C)(=O)=O)cc2OC[C@H](C)N(Cc2cccnc2)C[C@H]1C	-	-	-	0	-	-	-	-	-
COc1ccccc1C(=O)Nc1nnc(SCC(=O)Nc2ccc3c(c2)oc2ccccc23)s1	0	0	0	0	0	63.4	0	0	0
CC(C)c1ccc(OCC(=O)N(Cc2ccccc2)c2ccccn2)cc1	0	0	0	0	0	43	0	0	0
Cn1cnnc1SCC(=O)Nc1ccc2nc(SCc3ccccc3)sc2c1	0	0	0	-	0	64	0	0	0
N#CC(=C=[N-])c1nc2ccccc2nc1-[n+]1ccccc1	0	44	0	0	0	45!	0	0	0
CCN1C(=C(C#N)C#N)C=Cc2cc(C)ccc21	0	0	0	0	0	0	-	-	-
C/C=C/c1cnc2c(c1)C(=O)N([C@@H](C)CO)C[C@H](C)[C@H](CN(C)C(=O)c1cccc(F)c1)O2	-	-	-	0	-	-	-	-	-
CC(=O)Nc1ccc(N/C=C/C(=O)c2ccc(Cl)cc2)cc1	0	0	0	0	0	97.8	0	0	0
CC1(C)Oc2ccc(C(=O)NC3CCCC3)cc2N(CC(=O)N2CCOCC2)C1=O	0	0	0	-	0	75.1	0	0	0
CCCCc1ccc(-c2csc(/C(C#N)=C/c3ccc(C)o3)n2)cc1	42	41	0	-	0	67	0	0	0
Cc1ccc(C2C3=C(CC(C)(C)CC3=O)OC3=C2C(=O)CC(C)(C)C3)cc1	0	0	0	0	0	0	-	-	-
Cc1sc2nc(CSC(C)C(=O)Nc3ccc(C(N)=O)cc3)[nH]c(=O)c2c1C (stereo unspecified)	0	0	0	0	0	0	-	-	-
OCCCc1nc2n(n1)C(c1cccs1)C=C(c1ccccc1)N2 (stereo unspecified)	-	-	0	-	-	-	-	-	-
C[C@H]1CN([C@@H](C)CO)C(=O)c2cc(NC(=O)Nc3ccccc3)ccc2O[C@@H]1CN(C)CC1CCCCC1	-	-	-	0	-	-	-	-	-
CCC(=O)N/N=C/c1ccc(-c2ccc([N+](=O)[O-])cc2)o1	0	0	0	0	0	0	-	-	-
COc1ccccc1NS(=O)(=O)c1cc(N=N/C(C(=O)Nc2ccc(Cl)cc2)=C(/C)O)ccc1C	0	0	-	0	0	42	0	0	0
CCCCc1ccc(-c2csc(/C(C#N)=C\c3ccco3)n2)cc1	0	0	0	0	0	41	0	0	0
C=CCn1sc(=N)c(C#N)c1N	0	0	0	-	0	59.6	0	0	0
CCN(CC)c1ccc(/C=C2\C(=O)N(c3nnc(C)c(=O)[nH]3)N=C2C)cc1	0	0	42.7	-	0	43.7	48.5	0	0
CCn1c2ccccc2c2cc(NC(=O)c3coc(=O)c(Br)c3)ccc21	0	0	0	0	0	0	-	-	-
COCCCNC(=O)CSc1ccsc1[N+](=O)[O-]	0	0	0	0	0	0	-	-	-
SMILES	HNF4A DNA FP	CSN inh	TPT1 inh	Xi reactivation	aDG glyco up	Rpn11 inh	Rpn11 inh conf	MMP-2 inh	Thrombin inh
COc1ccccc1C1CC(c2ccccc2)=NN1S(=O)(=O)c1ccccc1 (stereo unspecified)	0	0	0	0	0	0	-	-	-
Cc1noc(C)c1S(=O)(=O)N(C)C[C@@H]1OCCCC[C@H](C)Oc2ccc(NS(=O)(=O)c3ccccc3)cc2C(=O)N([C@@H](C)CO)C[C@H]1C	-	-	-	0	-	-	-	-	-
CCCCCCCCCCOC(=O)Cn1c(COc2cccc(C)c2)[n+](C)c2ccccc21	0	0	0	0	0	40.4	0	0	0
Cc1ccc(Cn2ncc3c(N4CCN(c5ccc(C)cc5)CC4)ncnc32)cc1	0	0	0	-	0	102	0	0	0
C[C@@H]1CN([C@H](C)CO)C(=O)c2cc(NS(=O)(=O)c3cn(C)cn3)ccc2O[C@@H](C)CCCCO[C@H]1CN(C)C(=O)Nc1ccc(C(F)(F)F)cc1	-	-	-	0	-	-	-	-	-
CCC(=O)N1C[C@H](C)[C@H](OC)CN(C)C(=O)c2ccc(NC(=O)c3ccc(F)cc3)cc2OC[C@@H]1C	-	-	-	0	-	-	-	-	-
CC(=O)c1ccc(N/C=C\C(=O)c2ccc(C)cc2)cc1	0	0	0	0	0	0	-	-	-
COc1ccc(-n2nc3c(N4CCC(C(=O)NCc5cccc(C)c5)CC4)nnc(C)c3c2C)cc1	0	0	0	0	0	71	55	0	0
CC1(C)CC(=O)C(N=Nc2ccc(-c3ccccc3)cc2)=C(O)C1	0	0	0	0	0	47.5	0	0	0
COc1ccc([C@H]2CC=CC[C@@H](C)Oc3ccccc3C(=O)N(C)[C@H](C)C(=O)N2)c(OC)c1 (mixture of isomers)	-	-	-	0	-	-	-	-	-
CCC(=O)N1CC2(C1)[C@@H](c1ccccc1)[C@@H](CO)N2CCC(F)(F)F	-	-	-	0	-	-	-	-	-
CCC(=O)Nc1c(C#N)c2nc3ccccc3nc2n1C1CCCCC1	0	0	0	-	0	92.2	0	0	0
CN(C)C(=O)C[C@@H]1CC[C@H]2[C@@H](COC[C@@H](O)CN2C(=O)C2CC2)O1	-	-	-	0	-	-	-	-	-
COc1ccc2c3c(n(C)c2c1)[C@H](CO)N(C(=O)CN1CCOCC1)CC31CCN(C)CC1	-	-	-	0	-	-	-	-	-
Cc1ccc(O)c(C(=O)c2cc(C#N)c(=O)n(Cc3ccccc3)c2)c1	0	0	0	0	0	40	0	0	0
O=C1CS(=O)(=O)N(Cc2ccc(F)cc2)c2ccccc21	0	0	-	0	0	66	0	0	0
CO/C([O-])=N/c1c[n+](-c2ccc(Cl)cc2)no1	0	0	0	-	0	84.0	0	0	0
Cc1ccc(-n2c(SCC(=O)NCC3CCCO3)nc3ccccc3c2=O)cc1 (stereo unspecified)	0	0	-	0	0	0	-	-	-
CC(C)c1ccc(N(CC(=O)N/N=C/c2ccc(OC3CSC3)cc2)S(=O)(=O)c2ccccc2)cc1	0	0	0	0	0	39.9	0	0	0
